Results: ChEMBL document CHEMBL4373727, “Thienopyrimidinone Derivatives That Inhibit Bacterial tRNA (Guanine37-N1)-Methyltransferase (TrmD) by Restructuring the Active Site with a Tyrosine-Flipping Mechanism” (J Med Chem, 2019)
Converted amounts (≈) assume the structure as drawn. The source made the active and inactive calls. No cut-off for these calls is given here.

Legend:
[1] = molecular target: T1, tRNA (guanine-N(1)-)-methyltransferase (Mycobacterium tuberculosis (strain ATCC 25618 / H37Rv)) (UniProt P9WFY7); assay: Binding affinity to full length Mycobacterium tuberculosis tRNA (guanine(37)-N1)-methyltransferase expressed in Escherichia coli BL21 (DE3) assessed as thermal stabilization of protein by measuring change in melting temperature at 0.1 mM by SYPRO orange based thermal shift assay
T1 sequence (whole entry): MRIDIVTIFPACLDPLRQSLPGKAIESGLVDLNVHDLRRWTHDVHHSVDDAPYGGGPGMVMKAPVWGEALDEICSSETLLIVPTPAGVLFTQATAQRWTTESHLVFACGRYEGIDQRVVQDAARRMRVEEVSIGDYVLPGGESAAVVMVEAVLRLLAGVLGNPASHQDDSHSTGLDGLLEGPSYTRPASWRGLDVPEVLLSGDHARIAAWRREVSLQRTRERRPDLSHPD
How it was run: (§1)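 Thermal shift: 4 μM TrmD with 5× SYPRO Orange and ligand in 50 mM Tris-HCl pH 8, 150 mM NaCl, 1 mM MgCl2, 1 mM DTT, 0.05% Tween-20. Buffer-only control. Heated from 25 to 95 °C in a real-time PCR instrument, and Tm taken as the unfolding midpoint. Ligand levels: SAH 2 mM, inhibitors 0.1 mM.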

[2] = molecular target: T2, tRNA (guanine-N(1)-)-methyltransferase (Pseudomonas aeruginosa (strain ATCC 15692 / DSM 22644 / CIP 104116 / JCM14847 / LMG 12228 / 1C / PRS 101 / PAO1), UniProt Q9HXQ1); assay: Binding affinity to Pseudomonas aeruginosa tRNA (guanine(37)-N1)-methyltransferase (Leu5 to Asp25 residues) expressed in Escherichia coli BL21 (DE3) Rosetta T1R cells by surface plasmon resonance assay
T2 sequence (Q9HXQ1 whole entry): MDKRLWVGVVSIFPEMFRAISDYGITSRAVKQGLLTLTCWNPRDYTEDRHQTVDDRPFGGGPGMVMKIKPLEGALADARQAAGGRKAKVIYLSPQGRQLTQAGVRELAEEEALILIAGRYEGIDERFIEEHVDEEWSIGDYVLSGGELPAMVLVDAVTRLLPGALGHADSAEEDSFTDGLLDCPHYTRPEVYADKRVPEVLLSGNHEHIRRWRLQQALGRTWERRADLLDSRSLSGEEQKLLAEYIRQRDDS
How it was run: (§2)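 SPR at 25 °C. His-tagged TrmD (50 μg/mL) captured on an anti-His antibody surface (about 2200 RU), with a blank reference cell. Buffer: 50 mM Tris-HCl pH 8, 150 mM NaCl, 1 mM MgCl2, 1 mM DTT, 0.05% Tween-20. Analyte in 2-fold dilutions, injected lowest to highest at 30 μL/min, 30 s contact, 240 s dissociation. KD from steady-state affinity fit.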

[3] = molecular target: T3, tRNA (guanine-N(1)-)-methyltransferase (Pseudomonas aeruginosa (strain ATCC 15692 / DSM 22644 / CIP 104116 / JCM14847 / LMG 12228 / 1C / PRS 101 / PAO1)) (UniProt Q9HXQ1); assay: Binding affinity to Pseudomonas aeruginosa tRNA (guanine(37)-N1)-methyltransferase (Leu5 to Asp25 residues) expressed in Escherichia coli BL21 (DE3) Rosetta T1R cells assessed as dissociation rate constant by surface plasmon resonance assay; how it was run: as §2
T3 sequence (whole entry): T2 sequence (Q9HXQ1 whole entry)

[4] = test system: Mycolicibacterium smegmatis; assay: Antibacterial activity against Mycolicibacterium smegmatis MC2 155 at 100 uM incubated for 24 hrs; assay type: functional, organism-based
How it was run: (§3)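 Single-concentration growth screen: 100 μM test compound with log-phase bacteria at about 5×10^5 cells/mL. Incubation 24 h at 37 °C. Growth read by OD600 and given as percent of untreated control. MRSA was grown in cation-adjusted Mueller–Hinton broth. M. smegmatis was grown in complete Middlebrook 7H9. Ampicillin and kanamycin served as positive controls.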

[5] = test system: Staphylococcus aureus; assay: Antibacterial activity against methicillin-resistant Staphylococcus aureus ATCC 43300 at 100 uM incubated for 24 hrs; assay type: functional, organism-based; how it was run: as §3
[6] = molecular target: T4, tRNA (guanine-N(1)-)-methyltransferase (Staphylococcus aureus (strain NCTC 8325 / PS 47)) (UniProt Q2FZ43); assay: Binding affinity to full length Staphylococcus aureus tRNA (guanine(37)-N1)-methyltransferase expressed in Escherichia coli BL21 (DE3) assessed as dissociation rate constant by surface plasmon resonance assay; how it was run: as §2
T4 sequence (whole entry): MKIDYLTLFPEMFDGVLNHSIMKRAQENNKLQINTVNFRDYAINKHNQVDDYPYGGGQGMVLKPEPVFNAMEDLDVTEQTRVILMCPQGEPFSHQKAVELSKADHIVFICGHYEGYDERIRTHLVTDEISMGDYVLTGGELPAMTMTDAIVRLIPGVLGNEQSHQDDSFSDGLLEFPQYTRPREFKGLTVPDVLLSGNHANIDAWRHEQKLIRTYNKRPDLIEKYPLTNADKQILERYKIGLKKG

[7] = molecular target: T3, tRNA (guanine-N(1)-)-methyltransferase (Pseudomonas aeruginosa (strain ATCC 15692 / DSM 22644 / CIP 104116 / JCM14847 / LMG 12228 / 1C / PRS 101 / PAO1)); assay: Binding affinity to Pseudomonas aeruginosa tRNA (guanine(37)-N1)-methyltransferase (Leu5 to Asp25 residues) expressed in Escherichia coli BL21 (DE3) Rosetta T1R cells assessed as thermal stabilization of protein by measuring change in melting temperature at 0.1 mM by SYPRO orange based thermal shift assay; how it was run: as §1
[8] = test system: Escherichia coli; assay: Antibacterial activity against Escherichia coli BW25113 incubated for 24 hrs by serial broth microdilution method; assay type: functional, organism-based
How it was run: (§4)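 Log-phase cultures from four colonies grown overnight at 37 °C, inoculated at ~5×10^5 cells/mL in cation-adjusted Mueller–Hinton broth with serially diluted compound. Grown 24 h at 37 °C, then OD600 read. MIC50/MIC90 are the concentrations giving 50%/90% growth inhibition relative to drug-free controls. Two independent experiments in duplicate.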

[9] = test system: Mycobacterium tuberculosis; assay: Bactericidal activity against Mycobacterium tuberculosis H37Rv assessed as reduction in CFU at 1 to 4 times MIC90 incubated for 7 days; assay type: functional; conditions: 168 h, read-out: MBC99.9
How it was run: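 Then plated on complete 7H10 agar for CFU. Inoculum plated at time zero. MBC99.9 is a 1000-fold CFU reduction versus the time-zero inoculum.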

[10] = test system: Pseudomonas aeruginosa; assay: Bactericidal activity against Pseudomonas aeruginosa PA14 assessed as reduction in CFU at 1 to 4 times MIC90 incubated for 24 hrs; assay type: functional, organism-based
[11] = test system: Streptococcus pneumoniae; assay: Antibacterial activity against Streptococcus pneumoniae ATCC 49619 incubated for 24 hrs by serial broth microdilution method; assay type: functional; conditions: ATCC 49619, 24 h
How it was run: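 Cultured in MH medium plus 3% defibrinated sheep blood at 37 °C, 5% CO2. Log-phase inoculum ~5×10^5 cells/mL was exposed to serial compound dilutions for 24 h. MIC50/MIC90 are relative to drug-free controls. Two independent experiments in duplicate.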

[12] = test system: Acinetobacter baumannii; assay: Antibacterial activity against Acinetobacter baumannii ATCC 17961 incubated for 24 hrs by serial broth microdilution method; assay type: functional; conditions: ATCC 17961, 24 h; how it was run: as §4
[13] = test system: Klebsiella pneumoniae; assay: Antibacterial activity against Klebsiella pneumoniae ATCC 13883 incubated for 24 hrs by serial broth microdilution method; assay type: functional, organism-based; how it was run: as §4

| Compound | ΔTm [1] | Kd [2] | Kdiss [3] | Activity [4] | Activity [5] | Kdiss [6] | ΔTm [7] | MIC50 [8] | MIC90 [8] | MBC [9] | MBC99.9 [10] | MIC50 [11] | MIC90 [11] | MIC50 [12] | MIC90 [12] | MIC50 [13] | MIC90 [13] |
| --- | --- | --- | --- | --- | --- | --- | --- | --- | --- | --- | --- | --- | --- | --- | --- | --- | --- |
| NC1CCN(Cc2ccc(CNC(=O)c3csc4nc[nH]c(=O)c34)cc2)CC1 | 1 to 13 °C | 91 nM | 0.0117 s⁻¹ | inactive | inactive | 1.65 s⁻¹ | 4 to 29 °C |  |  |  |  |  |  |  |  |  |  |
| CCCCCCCCNCc1ccc(CNC(=O)c2csc3nc[nH]c(=O)c23)cc1 |  | 1.6 nM | 0.0218 s⁻¹ | Active | Active | 9.15 s⁻¹ | 12 °C | inactive | inactive | > 100 µM | inactive | 60 µM (≈ 25.6 µg/mL) | 73 µM (≈ 31.1 µg/mL) | 62 µM (≈ 26.4 µg/mL) | 95 µM (≈ 40.5 µg/mL) | inactive | inactive |
